Source: ChEMBL document CHEMBL1137381, “Biarylpyrazole inverse agonists at the cannabinoid CB1 receptor: importance of the C-3 carboxamide oxygen/lysine3.28(192) interaction” (J Med Chem, 2006)

What was measured:
[1] = molecular target: Cannabinoid receptor 1 (Rattus norvegicus) (UniProt P20272); test: Antagonist activity against rat CB1 receptor expressed in superior cervical ganglion neurons assessed as block of WIN-55212-2-elicited calcium ion current inhibition at 1 uM relative to control; format: functional, tissue-based; parameters: scale not given: the % may be the effect or the level left
Outline: (§1)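 SCG neurons from rat, nuclear-injected with HA-tagged rat CB1 cDNA, recorded after overnight incubation by whole-cell patch clamp at room temperature. Ca²⁺ currents isolated with TEA/TTX external solution and NMDG/EGTA pipette solution. WIN55,212-2 (1 µM) coapplied with test compound. Inhibition of Ca²⁺ current expressed as % of control amplitude, taken 10 ms after the step to +5 mV.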

[2] = molecular target: Cannabinoid receptor 1 (Rattus norvegicus) (UniProt P20272); test: Agonist activity against rat CB1 receptor expressed in superior cervical ganglion neurons assessed as increase in calcium ion current at 1 uM relative to control; format: functional, tissue-based
Outline: (§2)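 Rat SCG neurons nuclear-injected with N-terminally HA-tagged rat CB1 cDNA (100 ng/µL) plus EGFP marker plasmid, incubated overnight. Whole-cell voltage-clamp at 24-26 °C. Ca²⁺ current measured 10 ms into step to +5 mV, preceded by 50 ms prepulse to +80 mV. Test drug superfused alone, diluted from 10 mM DMSO stock. Current increase expressed as % of control amplitude; paired t-test.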

Cannabinoid receptor 1 [3] = molecular target: T1, Cannabinoid receptor 1 (Homo sapiens, UniProt P21554); test: biochemical; format: cell-based, HEK293
Cannabinoid receptor 1 [4] = molecular target: T1, Cannabinoid receptor 1; test: biochemical; format: cell-based, HEK293; remark: listed apart in the source
Cannabinoid receptor 1 [5] = molecular target: T1, Cannabinoid receptor 1; test: biochemical; format: cell-based, HEK293; remark: listed apart in the source
[6] = molecular target: Cannabinoid receptor 1 (Rattus norvegicus) (UniProt P20272); test: Agonist activity against rat CB1 receptor expressed in superior cervical ganglion neurons assessed as increase in calcium ion current at 10 uM relative to control; format: functional, tissue-based; outline: as §2
[7] = molecular target: Cannabinoid receptor 1 (Rattus norvegicus) (UniProt P20272); test: Antagonist activity against rat CB1 receptor expressed in superior cervical ganglion neurons assessed as block of WIN-55212-2-elicited calcium ion current inhibition at 10 uM relative to control; format: functional, tissue-based; parameters: scale not given: the % may be the effect or the level left; outline: as §1

T1 sequence (P21554 whole entry): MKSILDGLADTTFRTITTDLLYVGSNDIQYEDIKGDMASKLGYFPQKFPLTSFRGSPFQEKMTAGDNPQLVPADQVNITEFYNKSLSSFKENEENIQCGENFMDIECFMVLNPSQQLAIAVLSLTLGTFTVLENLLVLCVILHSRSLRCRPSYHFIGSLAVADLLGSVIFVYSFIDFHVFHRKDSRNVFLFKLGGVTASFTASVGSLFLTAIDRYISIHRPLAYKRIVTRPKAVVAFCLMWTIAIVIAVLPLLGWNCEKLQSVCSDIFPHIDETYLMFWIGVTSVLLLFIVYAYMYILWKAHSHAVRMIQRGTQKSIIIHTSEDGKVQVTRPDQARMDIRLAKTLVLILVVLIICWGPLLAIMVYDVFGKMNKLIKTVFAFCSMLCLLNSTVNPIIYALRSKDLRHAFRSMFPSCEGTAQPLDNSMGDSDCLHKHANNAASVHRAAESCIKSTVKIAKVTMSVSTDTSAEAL
Sequence of Cannabinoid receptor 1 (Rattus norvegicus) (P20272 whole entry, the tested form may be a part): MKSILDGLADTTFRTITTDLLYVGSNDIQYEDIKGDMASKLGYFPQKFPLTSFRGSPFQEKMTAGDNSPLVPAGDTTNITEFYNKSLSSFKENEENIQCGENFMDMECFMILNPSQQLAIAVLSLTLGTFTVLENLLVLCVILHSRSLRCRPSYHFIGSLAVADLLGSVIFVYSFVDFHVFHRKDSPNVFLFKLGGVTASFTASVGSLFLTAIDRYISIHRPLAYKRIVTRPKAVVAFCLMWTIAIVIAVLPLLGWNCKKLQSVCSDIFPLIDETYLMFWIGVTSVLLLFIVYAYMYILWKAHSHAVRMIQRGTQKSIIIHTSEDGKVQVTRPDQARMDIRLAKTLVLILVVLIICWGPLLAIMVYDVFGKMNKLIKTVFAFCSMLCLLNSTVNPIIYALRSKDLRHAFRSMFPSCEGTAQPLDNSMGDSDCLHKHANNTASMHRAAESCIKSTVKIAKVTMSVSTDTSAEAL

Cc1c(C(=O)NN2CCCCC2)nn(-c2ccc(Cl)cc2Cl)c1-c1ccc(Cl)cc1
Activity [1]: -4.8% | Activity [2]: 46.6%

Cc1c(C(=O)NC2CCCCC2)nn(-c2ccc(Cl)cc2Cl)c1-c1ccc(Cl)cc1
Ki (Cannabinoid receptor 1 [3]): 1.8 nM | Ki (Cannabinoid receptor 1 [4]): 3.7 nM | Activity [1]: -3.8% | Ki (Cannabinoid receptor 1 [5]): 5 nM | Activity [2]: 35.2%

Cc1c(C(=O)N(C)C2CCCCC2)nn(-c2ccc(Cl)cc2Cl)c1-c1ccc(Cl)cc1
Activity [6]: 23.9% | Activity [7]: -7% | Ki (Cannabinoid receptor 1 [3]): 30 nM | Ki (Cannabinoid receptor 1 [4]): 107 nM | Activity [1]: -4.5% | Ki (Cannabinoid receptor 1 [5]): 54 nM | Activity [2]: 26.1%

Cc1c(/C=C/N2CCCCC2)nn(-c2ccc(Cl)cc2Cl)c1-c1ccc(Cl)cc1
Activity [6]: 13.9% | Activity [7]: 0.7% | Ki (Cannabinoid receptor 1 [3]): 213 nM | Ki (Cannabinoid receptor 1 [4]): 223 nM | Activity [1]: -2.5% | Ki (Cannabinoid receptor 1 [5]): 258 nM | Activity [2]: 3.2%

Cc1c(/C=N/N2CCCCC2)nn(-c2ccc(Cl)cc2Cl)c1-c1ccc(Cl)cc1
Ki (Cannabinoid receptor 1 [3]): 17 nM | Ki (Cannabinoid receptor 1 [4]): 19 nM | Activity [1]: 2.6% | Ki (Cannabinoid receptor 1 [5]): 57 nM | Activity [2]: 11.5%

Cc1c(C(=O)c2cccc3ccccc23)c2cccc3c2n1[C@H](CN1CCOCC1)CO3
Activity [2]: 47.1%

Cc1c(/C=C/C2CCCCC2)nn(-c2ccc(Cl)cc2Cl)c1-c1ccc(Cl)cc1
Ki (Cannabinoid receptor 1 [3]): 31.3 nM | Ki (Cannabinoid receptor 1 [4]): 60 nM | Activity [1]: 28.1% | Ki (Cannabinoid receptor 1 [5]): 85 nM | Activity [2]: 8.6%
